Here are results for four compounds from ChEMBL document CHEMBL4765238, “Structure-Based Discovery and Optimization of Benzo[ d]isoxazole Derivatives as Potent and Selective BET Inhibitors for Potential Treatment of Castration-Resistant Prostate Cancer (CRPC)” (J Med Chem, 2018).

pIC50: −log10 of the molar value. Calls of active or inactive are those of the source. The rule behind the calls is not given here.

Series [1] in a line: Toxicity in CB17/IcrHSD-Prkdc-SCID mouse xenografted with human LNCaP C4-2B cells assessed as effect on animal behaviour at 50 mg/kg, ip administered 5 times per week for 25 days. The series is classed as organism-based. Conditions: in vivo, 600 h, time 25 day. The method, boiled down:
(§1)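 C4-2B xenograft mice randomized once tumors reached about 100 mm3. Vehicle or compound given i.p. at 50 mg/kg, five times per week, over a 25-day treatment period. Tolerability judged from body weight, tracked across treatment days, and from general behaviour.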
Background: A xenograft is tissue or cells of one species grown in another, often human tumour cells in immunodeficient mice.

For series [2], the system named is LNCaP. Description: Inhibition of BET bromodomain in human LNCaP cells assessed as suppression of KLK2 mRNA expression at 5 uM incubated for 48 hrs by SYBR green dye based qRT-PCR analysis. The series is classed as cell-based. The method, boiled down: (§2)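 LNCaP or VCaP cells exposed to vehicle (DMSO) or compound at 5 µM for 48 h; mRNA levels measured by qRT-PCR; mean ± s.e.m., n = 3; two-tailed Student's t-test.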

Series [3] is described as follows: Toxicity in CB17/IcrHSD-Prkdc-SCID mouse xenografted with human LNCaP C4-2B cells assessed as effect on body weight at 50 mg/kg, ip administered 5 times per week for 25 days. The format is organism-based. The conditions noted are these: in vivo, 600 h, time 25 day. The method, boiled down: as §1
The subject of the next series is CWR22R. Description: Antiproliferative activity against AR-positive human 22Rv1 cells assessed as reduction in cell viability incubated for 96 hrs by cell-titer glo assay. The series is classed as functional, cell-based. The conditions noted are these: 22Rv1, 96 h. The method, boiled down: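 Prostate cancer cells treated across a concentration range; viability read by CellTiter-Glo luminescence; experiments in triplicate; IC50 derived from the dose–response curves.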

The subject of another series is MCF7. Kind of series: Antiproliferative activity against human MCF-7 cells assessed as reduction in cell viability incubated for 96 hrs by cell-titer glo assay. The conditions noted are these: MCF7, 96 h. The series is classed as functional, cell-based.
In a further series the test system is LNCaP C4-2B. Kind of series: Inhibition of colony formation in human LNCaP C4-2B cells at 0.5 uM incubated for 14 days by crystal violet staining based assay. The series is classed as functional, cell-based. The conditions noted are these: time 14.0 day. The method, boiled down: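 C4-2B cells cultured with vehicle (DMSO) or compound at 0.5, 1.0 or 2.0 μM for 14 days, then colonies stained and counted against vehicle.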

The next series has as its system NCI-H1975. Kind of series: Antiproliferative activity against human NCI-H1975 cells assessed as reduction in cell viability incubated for 72 hrs by cell-titer glo assay. The series is classed as functional, cell-based. The conditions noted are these: NCI-H1975, 72 h.
Series [4] is described as follows: AUC in Sprague-Dawley rat at 2 mg/kg, iv by LC/MS analysis. The format is ADME, organism-based. Set-up: dose 2 mg/kg. The conditions noted are these: in vivo. The method, boiled down:
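Sprague-Dawley rats dosed iv at 2 mg/kg (a separate oral arm received 10 mg/kg); plasma exposure parameters derived from the concentration–time profile.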

In series [5] the test system is LNCaP. Description: Inhibition of BET bromodomain in human LNCaP cells assessed as suppression of Myc mRNA expression at 5 uM incubated for 48 hrs by SYBR green dye based qRT-PCR analysis. The format is cell-based. The method, boiled down: as §2
In series [6] the target is T1, Bromodomain-containing protein 9 (Homo sapiens) (UniProt Q9H8M2).
T1 sequence (whole entry): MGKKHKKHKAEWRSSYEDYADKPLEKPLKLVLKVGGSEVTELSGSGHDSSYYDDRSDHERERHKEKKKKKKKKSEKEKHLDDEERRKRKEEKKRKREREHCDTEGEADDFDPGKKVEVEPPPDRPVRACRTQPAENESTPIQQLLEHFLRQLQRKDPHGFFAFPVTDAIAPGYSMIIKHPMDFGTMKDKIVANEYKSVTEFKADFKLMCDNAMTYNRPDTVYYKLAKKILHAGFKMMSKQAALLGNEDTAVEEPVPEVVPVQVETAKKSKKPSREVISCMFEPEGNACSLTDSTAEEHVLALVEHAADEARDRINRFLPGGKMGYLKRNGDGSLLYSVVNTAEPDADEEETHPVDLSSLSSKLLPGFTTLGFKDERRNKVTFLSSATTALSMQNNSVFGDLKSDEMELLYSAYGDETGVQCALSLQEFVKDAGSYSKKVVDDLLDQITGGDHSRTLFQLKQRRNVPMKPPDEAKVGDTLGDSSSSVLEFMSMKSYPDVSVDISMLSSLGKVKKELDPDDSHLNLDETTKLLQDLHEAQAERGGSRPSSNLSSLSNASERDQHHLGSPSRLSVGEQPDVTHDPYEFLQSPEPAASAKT
Description: Binding affinity to human recombinant His6-tagged BRD9 (L14 to Q134 residues) expressed in Escherichia coli BL21 (DE3) cells assessed as change in melting temperature at 200 uM incubated for 30 mins by SYPRO orange dye based thermal shift assay. The essentials: (§3)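 Thermal shift assay measuring change in melting temperature of each isolated bromodomain module in the presence of compound versus without.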

In series [7] the test system is VCaP. Description: Inhibition of BET bromodomain in human VCaP cells assessed as suppression of KLK2 mRNA expression at 5 uM incubated for 48 hrs by SYBR green dye based qRT-PCR analysis. The series is classed as cell-based. The method, boiled down:
as §2
(In general: Real-time PCR tracks product formation cycle by cycle.)

The target in series [8] is Bromodomain-containing protein 2 (Homo sapiens) (UniProt P25440). Description: Binding affinity to human recombinant His6-tagged BRD2 bromodomain 1 (K77 to N194 residues) expressed in Escherichia coli BL21 (DE3) cells assessed as change in melting temperature at 200 uM incubated for 30 mins by SYPRO orange dye based thermal shift assay. The method, boiled down:
as §3

The test system of another series is Hs-578T. Description: Antiproliferative activity against human Hs-578T cells assessed as reduction in cell viability incubated for 72 hrs by cell-titer glo assay. The series is classed as functional, cell-based.
Series [9] relates to VCaP. Description: Inhibition of BET bromodomain in human VCaP cells assessed as suppression of full-length androgen receptor mRNA expression at 5 uM incubated for 48 hrs by SYBR green dye based qRT-PCR analysis. The series is classed as cell-based. The essentials:
as §2

Series [10] has as its target T2, Bromodomain-containing protein 4 (Homo sapiens, UniProt O60885). Kind of series: Binding affinity to human recombinant His6-tagged BRD4 bromodomain 1 (N44 to E168 residues) expressed in Escherichia coli BL21 (DE3) cells assessed as change in melting temperature at 200 uM incubated for 30 mins by SYPRO orange dye based thermal shift assay. The method, boiled down: as §3

Series [11] has as its target Histone acetyltransferase KAT2B (Homo sapiens) (UniProt Q92831). Kind of series: Binding affinity to human recombinant His6-tagged PCAF (G715 to D831 residues) expressed in Escherichia coli BL21 (DE3) cells assessed as change in melting temperature at 200 uM incubated for 30 mins by SYPRO orange dye based thermal shift assay. The essentials:
as §3

Series [12] has as its system LNCaP. Description: Inhibition of BET bromodomain in human LNCaP cells assessed as suppression of PSA mRNA expression at 5 uM incubated for 48 hrs by SYBR green dye based qRT-PCR analysis. The format is cell-based. The essentials: as §2
In another series the test system is MV4-11. Description: Antiproliferative activity against human MV4-11 cells assessed as reduction in cell viability incubated for 120 hrs by cell-titer glo assay. Conditions: MV4-11, 120 h. The series is classed as functional, cell-based.
The target of series [13] is T2, Bromodomain-containing protein 4. Description: Inhibition of HYSGRGK(Ac)GGK(Ac)GLGK(Ac)GGAK(Ac)RHRK(Biotin)-OH binding to recombinant human His6-tagged BRD4 bromodomain 1 (N44 to E168 residues) expressed in Escherichia coli BL21 (DE3) cells measured after 2 hrs by Alphascreen assay. Background: Bead proximity is the source of the signal in Alpha formats.
The subject of the next series is A549. Kind of series: Antiproliferative activity against human A549 cells assessed as reduction in cell viability incubated for 72 hrs by cell-titer glo assay. The series is classed as functional, cell-based. The conditions noted are these: A549, 72 h.
The subject of series [14] is VCaP. Kind of series: Inhibition of BET bromodomain in human VCaP cells assessed as suppression of AR-V7 mRNA expression at 5 uM incubated for 48 hrs by SYBR green dye based qRT-PCR analysis. The series is classed as cell-based. The essentials:
as §2

Chain of Bromodomain-containing protein 2 (Homo sapiens) (P25440 whole entry, looked up, the tested form may be a part): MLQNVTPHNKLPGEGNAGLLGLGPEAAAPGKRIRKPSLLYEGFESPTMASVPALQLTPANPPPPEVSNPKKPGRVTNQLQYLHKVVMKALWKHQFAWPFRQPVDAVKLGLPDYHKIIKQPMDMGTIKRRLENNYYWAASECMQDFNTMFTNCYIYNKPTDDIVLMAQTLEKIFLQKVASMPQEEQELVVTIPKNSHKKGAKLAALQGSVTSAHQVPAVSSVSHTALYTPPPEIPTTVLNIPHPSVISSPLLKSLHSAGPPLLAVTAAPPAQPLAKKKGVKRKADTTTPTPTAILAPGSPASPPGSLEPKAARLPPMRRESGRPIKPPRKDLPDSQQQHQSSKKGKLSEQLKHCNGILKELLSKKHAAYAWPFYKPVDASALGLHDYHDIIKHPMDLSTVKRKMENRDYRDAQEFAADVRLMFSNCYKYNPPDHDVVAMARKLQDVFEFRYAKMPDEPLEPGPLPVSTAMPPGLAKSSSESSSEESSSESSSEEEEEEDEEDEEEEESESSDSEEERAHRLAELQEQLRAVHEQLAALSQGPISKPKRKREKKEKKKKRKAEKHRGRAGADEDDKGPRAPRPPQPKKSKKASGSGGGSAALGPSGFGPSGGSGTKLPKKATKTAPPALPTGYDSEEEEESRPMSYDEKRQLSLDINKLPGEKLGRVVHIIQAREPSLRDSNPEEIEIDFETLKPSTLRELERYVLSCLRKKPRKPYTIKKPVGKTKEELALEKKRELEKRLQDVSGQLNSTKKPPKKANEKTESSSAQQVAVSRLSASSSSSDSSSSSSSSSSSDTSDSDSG
Chain of Histone acetyltransferase KAT2B (Homo sapiens) (Q92831 whole entry, looked up, the tested form may be a part): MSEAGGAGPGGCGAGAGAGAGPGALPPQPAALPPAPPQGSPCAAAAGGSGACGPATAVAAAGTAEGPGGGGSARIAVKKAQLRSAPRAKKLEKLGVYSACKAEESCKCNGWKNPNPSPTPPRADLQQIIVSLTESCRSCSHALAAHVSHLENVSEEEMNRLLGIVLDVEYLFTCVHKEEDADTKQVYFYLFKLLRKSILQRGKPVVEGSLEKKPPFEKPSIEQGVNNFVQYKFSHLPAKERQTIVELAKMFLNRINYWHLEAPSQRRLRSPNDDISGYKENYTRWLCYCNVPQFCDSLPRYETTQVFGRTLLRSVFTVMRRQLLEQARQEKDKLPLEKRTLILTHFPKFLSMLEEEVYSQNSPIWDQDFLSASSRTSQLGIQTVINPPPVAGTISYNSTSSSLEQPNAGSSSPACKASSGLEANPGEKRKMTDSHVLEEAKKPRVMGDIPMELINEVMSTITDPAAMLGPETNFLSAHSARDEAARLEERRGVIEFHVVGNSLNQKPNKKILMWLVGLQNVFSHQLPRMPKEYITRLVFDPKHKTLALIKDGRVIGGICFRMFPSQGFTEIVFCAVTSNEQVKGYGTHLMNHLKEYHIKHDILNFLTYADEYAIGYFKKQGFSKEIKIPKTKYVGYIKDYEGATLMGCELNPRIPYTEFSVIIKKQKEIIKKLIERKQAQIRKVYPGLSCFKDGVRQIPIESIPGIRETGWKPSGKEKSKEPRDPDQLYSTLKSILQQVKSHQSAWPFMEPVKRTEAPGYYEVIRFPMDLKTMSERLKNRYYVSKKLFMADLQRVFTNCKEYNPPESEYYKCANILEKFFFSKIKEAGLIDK

By pIC50 is commonly meant the IC50 on a negative log10 scale, so that one unit is a factor of ten. What is called AUC is the area under the concentration-time curve, a measure of exposure. A lower AUC goes with low exposure. As a reminder, the ΔTm is the shift of the melting midpoint relative to a reference. For the compound `Cc1noc2ccc(-c3nc4ccc(N5CCOC[C@@H]5C)cc4n3CC3CCCCC3)cc12`, the Activity entry in [1] and in series [3] was “Non-Toxic” throughout. The inhibition entry in the series with LNCaP [2], in the series on LNCaP C4-2B, in the series with LNCaP [5], in the series with VCaP [7], in the series on VCaP [9] and in the series on LNCaP [12] was “Active” throughout. In addition, the inhibition entry in the series on VCaP [14] was “Active”. Further, the negative logarithm of the IC50 (pIC50) is 6.15 with CWR22R; 6.00 in the series on MCF7; < 5.30 in the series on NCI-H1975; 6.00 in the series on Hs-578T; 6.40 with MV4-11; 6.74 in [13]. Besides, the pIC50 with A549 was 5.60. In [4], the area under the curve (AUC) stood at 881 ng·h/mL. The ΔTm is -0.8 °C in series [6], 6.3 °C in [8], 9.9 °C in series [10] and -0.6 °C in series [11].
With `COc1cc2onc(C)c2cc1NS(=O)(=O)c1cc(Br)ccc1OC`, the Activity result in [1] and in series [3] was “Non-Toxic” each time. Also, the inhibition entry in the series on LNCaP [2], in the series with LNCaP C4-2B, in the series with LNCaP [5], with VCaP [7], with VCaP [9] and with LNCaP [12] was “Active” each time. In addition, in the series on VCaP [14], the inhibition entry is “Active”. Besides, the negative logarithm of the IC50 (pIC50) in the series on CWR22R is 5.82; with MCF7, 6.00; in the series on NCI-H1975 it was 5.60; in the series on Hs-578T it was 6.00; in the series with MV4-11 it was 6.40; in series [13], 6.89. The pIC50 with A549 was < 5.30. The compound also showed an exposure (AUC) in series [4] of 1170 ng·h/mL. The ΔTm in series [6] was -0.9 °C; in series [8] it was 5.3 °C; in series [10] it was 9.8 °C; in [11], 2.7 °C.
On to `Cc1noc2c(Br)cc(-c3nc4ccc(N5CCOCC5)cc4n3CC3CCCCC3)cc12`, for which the negative logarithm of the IC50 (pIC50) with CWR22R is 6.19; in [13], 6.52. Also, the ΔTm in series [6] was -0.9 °C; in series [8] it was 6 °C; in series [10], 9.2 °C; in series [11], -0.6 °C.
Turning to `CNc1cc2onc(C)c2cc1NS(=O)(=O)c1cc(Br)ccc1OC`, the pIC50 was 5.17 in the series with CWR22R and 6.82 in series [13]. The ΔTm in [6] was -0.8 °C; in series [8] it was 5.3 °C; in series [10], 9.2 °C; in series [11], 2.6 °C.
